Data set [1] has as its system Leishmania donovani. As to the kind of experiment: Antiparasitic activity against Leishmania donovani amastigotes.
Data set [2] in a line: Selectivity index, ratio of CC50 for mouse RAW264.7 cells to IC50 for Trypanosoma brucei gambiense FeoITMAP/1893. The following applies: read-out: Ratio CC50/IC50. Format: toxicity.
Data set [3] concerns the target T1, Trypanothione reductase (Trypanosoma brucei brucei, UniProt P39051). In words: Mixed-type inhibition of Trypanosoma brucei trypanothione reductase assessed as enzyme-inhibitor-substrate complex using varying levels of TS2 as substrate in presence of NADPH by Lineweaver-Burk plot analysis. The procedure, abridged:
(§1)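 TryR assay in Hepes/EDTA buffer pH 7.5 with 100 μM NADPH at 25 °C, started with TS2 and read at 340 nm. Inhibition type was assigned from a Lineweaver-Burk plot.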

The subject of data set [4] is Leishmania donovani. In words: Antiparasitic activity against Leishmania donovani LV9 axenic amastigotes incubated for 72 hrs by resazurin dye based assay. Format: functional, organism-based. The settings on record: LV9, 72 h. An outline of the steps: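 LV9 axenic amastigotes were derived from promastigotes in M-199 at pH 5.5, 37 °C, 5% CO2, and used in log phase. Cells at 10⁶/mL were exposed 72 h to two-fold dilutions from 100 to 0.02 μM. Resazurin was then added for 24 h in the dark and read at OD570/OD600. IC50 is relative to excipient-only controls; miltefosine was the reference.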
For orientation: Alamar Blue is a resazurin reagent that responds to reducing activity.

Data set [5] relates to Trypanosoma brucei gambiense. In words: Trypanocidal activity against Trypanosoma brucei gambiense FeoITMAP/1893 after 72 hrs by resazurin dye based assay. Format: functional, organism-based. The settings on record: FeoITMAP/1893, 72 h. An outline of the steps:
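T. b. gambiense Feo was grown in supplemented IMDM with 10% FBS. Cells at 4.10⁴/mL were exposed 72 h at 37 °C, 5% CO2 in the dark to two-fold dilutions. Resazurin (450 µM solution) was added for 6 h and read at OD570/OD600. Result given as IC50; pentamidine was the reference.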

Data set [6] can be described thus: Stability in human plasma by HPLC analysis. It counts as ADME, cell-free. The settings on record: read-out: Stability. An outline of the steps:
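Human plasma was diluted 10-fold in PBS and incubated with 1 mM compound solutions for 0, 2 and 12 h at 37 °C. Samples were quenched with ice-cold acetonitrile, centrifuged, filtered and analysed by C18 reversed-phase HPLC at 25 °C.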

For data set [7], the system named is Leishmania donovani. In words: Antiparasitic activity against Leishmania donovani LV9 axenic intramacrophage amastigotes infected in mouse RAW264.7 cells incubated for 48 hrs by Sybr Green 1 dye based fluorescence assay. The following applies: LV9, RAW264.7, 48 h. Format: functional, organism-based. An outline of the steps: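 RAW 264.7 cells at 2.10⁴/well were infected 24 h with axenic amastigotes at a 16:1 parasite to macrophage ratio, then extracellular parasites were removed. Cells were treated 48 h with two-fold dilutions from 100 µM. They were then lysed (freeze-thaw, proteinase K, 55 °C overnight) and total DNA read by SYBR Green I fluorescence against untreated infected cells. Result given as IC50.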

A short description of data set [8]: Cytotoxicity against mouse RAW264.7 cells assessed as reduction in cell viability after 48 hrs by resazurin assay. Format: cell-based. The procedure, abridged: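 RAW 264.7 macrophages at 2.10⁴/well were preincubated 24 h, then exposed 48 h at 37 °C, 5% CO2 to two-fold dilutions in DMEM. Resazurin was added for 4 h in the dark and read at OD570/OD600. Result given as CC50.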

The target of data set [9] is T1, Trypanothione reductase. As to the kind of experiment: Inhibition of Trypanosoma brucei trypanothione reductase using TS2 as substrate in presence of NADPH by spectrophotometric method.
Data set [10] has as its target T1, Trypanothione reductase. In words: Mixed-type inhibition of Trypanosoma brucei trypanothione reductase assessed as enzyme-inhibitor complex using varying levels of TS2 as substrate in presence of NADPH by Lineweaver-Burk plot analysis. The procedure, abridged: as §1
Data set [11] has as its target Trypanothione reductase (Trypanosoma brucei brucei) (UniProt P39051). In words: Inhibition of Trypanosoma brucei trypanothione reductase at 40 uM using 40 uM TS2 as substrate in presence of NADPH by spectrophotometric method relative to control. The procedure, abridged: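 Recombinant T. brucei TryR (5-10 mU) in 40 mM Hepes, 1 mM EDTA, pH 7.5, with 100 μM NADPH, 5% DMSO, at 25 °C. Inhibitor was fixed at 40 μM; TS2 at 100 or 40 μM started the reaction. NADPH consumption was followed at 340 nm and % inhibition taken against DMSO-matched controls. Run in triplicate, mean ± SD.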

The test system of data set [12] is Trypanosoma brucei brucei. In words: Antitrypanosomal activity against Trypanosoma brucei brucei CMP infected in Swiss mouse assessed as change in mean survival time at 10 mg/kg, ip administered as single dose measured up to 30 days. Format: functional. The procedure, abridged: (§2)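 Swiss mice infected ip with 10,000 T. b. brucei CMP trypanosomes, randomly grouped (six per batch), then given one ip dose of 100 or 10 mg/kg; controls received pentamidine, melarsamine or excipient. Parasitemia followed at days 2, 3, 4 and 30; deaths recorded by day post-treatment; efficacy as mean survival time minus that of excipient-treated controls (days ± SD).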

Data set [13] in a line: Stability in human liver S9 fraction at 0.1 to 1 mM up to 12 hrs in absence of NADPH. It counts as ADME, subcellular. The following applies: s9, 12 h, 1000 µM. The procedure, abridged: (§3)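 Pooled human liver S9 was diluted 20-fold in PBS (1 mg/ml protein). Compound solutions of 100 μM and 1 mM were incubated 0 and 12 h at 37 °C, with or without 1 mM NADPH.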
Data set [14] concerns Mus musculus. In words: Toxicity in Swiss mouse assessed as death at 100 mg/kg, ip administered as single dose measured up to 30 days. Format: organism-based. The settings on record: in vivo, 720 h. The procedure, abridged:
as §2

Data set [15] is described as follows: Stability in human liver S9 fraction at 0.1 to 1 mM up to 12 hrs in presence of NADPH. The following applies: s9, 12 h, 1000 µM. It counts as ADME, subcellular. The procedure, abridged:
as §3

Data set [16] concerns Mus musculus. In words: Toxicity in Swiss mouse assessed as death at 10 mg/kg, ip administered as single dose measured up to 30 days. Format: organism-based. The following applies: in vivo, 720 h. An outline of the steps: as §2
For data set [17], the system named is Leishmania donovani. As to the kind of experiment: Antileishmanial activity against Leishmania donovani infected in Balb/c mouse at 2 mg/kg/day, ip for 5 consecutive days. Format: functional, organism-based. An outline of the steps: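 Balb/c mice infected with L. donovani; 2 mg/kg/day given intraperitoneally on five consecutive days, total 10 mg/kg.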
For data set [18], the system named is Trypanosoma brucei brucei. In words: Antitrypanosomal activity against Trypanosoma brucei brucei CMP infected in Swiss mouse assessed as change in mean survival time at 100 mg/kg, ip administered as single dose measured up to 30 days. It counts as functional. The procedure, abridged:
as §2

Data set [19] is described as follows: Selectivity index, ratio of CC50 for mouse RAW264.7 cells to IC50 for Leishmania donovani LV9 axenic amastigotes incubated for 72 hrs by resazurin dye based assay. Format: toxicity. The settings on record: read-out: Ratio CC50/IC50.

Active and inactive are the calls of the source. The rule behind the calls is not given here. A value given as a limit tells only on which side of the number the result lay.

T1 sequence (P39051 whole entry): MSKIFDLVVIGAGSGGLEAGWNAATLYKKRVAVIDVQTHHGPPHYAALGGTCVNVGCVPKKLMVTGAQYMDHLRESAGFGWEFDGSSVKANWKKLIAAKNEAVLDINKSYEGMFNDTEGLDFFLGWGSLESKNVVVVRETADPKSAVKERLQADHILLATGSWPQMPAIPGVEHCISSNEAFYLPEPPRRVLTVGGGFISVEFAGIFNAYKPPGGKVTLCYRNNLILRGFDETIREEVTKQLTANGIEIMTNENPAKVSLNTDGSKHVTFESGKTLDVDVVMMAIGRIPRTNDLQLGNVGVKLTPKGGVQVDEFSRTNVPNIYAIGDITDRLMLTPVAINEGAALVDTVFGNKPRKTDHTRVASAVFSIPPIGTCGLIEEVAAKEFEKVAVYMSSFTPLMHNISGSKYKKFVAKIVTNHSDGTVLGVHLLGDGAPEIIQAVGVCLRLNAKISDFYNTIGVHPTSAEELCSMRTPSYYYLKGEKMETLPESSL
Sequence of Trypanothione reductase (Trypanosoma brucei brucei) (P39051 whole entry, looked up): as the sequence (P39051 whole entry) above

A word on the IC50: it is the point on the concentration scale where inhibition reaches its midpoint. For orientation: Ki means a dissociation constant, usually derived from enzyme kinetics or from competition with a known ligand. For orientation: CC50 means the concentration giving 50% cytotoxicity. For orientation: inhibition means the share of the control response that was lost under treatment. For `NCCCCNCCCN(Cc1ccccc1)Cc1ccccc1`, the IC50 was 25 µM in the data set with Leishmania donovani [1]; above 100 µM in the data set with Leishmania donovani [4]; 8.8 µM in [5]; 27.4 µM in the data set on Leishmania donovani [7]; 8.8 µM at Trypanothione reductase [9]. For the same compound, in data set [2], the selectivity ratio amounted to 2. Also, the Ki at Trypanothione reductase [3] amounted to 20 µM; on Trypanothione reductase [10], 7.5 µM. For the same compound, the half-life in [6] is above 12 h. For the same compound, the 50% cytotoxic concentration (CC50) at 48 h in [8] amounted to 17.7 µM. In [11], the inhibition is above 50%.
With `NC1CCC(NCCCN(Cc2ccc(F)cc2)Cc2ccc(F)cc2)CC1` (stereo unspecified), the selectivity ratio in data set [2] is 11. Moreover, the Survival in data set [12] is 0 days; in data set [18], -2.3 days. The Stability entry in [13] and in data set [15] was “Stable” throughout. For the same compound, the Activity entry in the data set on Mus musculus [14] is recorded as “Toxic”; in the data set on Mus musculus [16], “Non-Toxic”. In addition, the values for the IC50 (in the data set with Leishmania donovani [4]; in data set [5]; in the data set with Leishmania donovani [7]) were 44.4 µM, 0.4 µM and 12.4 µM, respectively. Also, the outcome in the data set with Leishmania donovani [17] was inactive. Besides, in [6], the half-life was above 12 h. In addition, the CC50 at 48 h in [8] worked out at 4.4 µM.
For `NCCCCNCCCN(Cc1ccc(OCc2ccccc2)cc1)Cc1ccc(OCc2ccccc2)cc1`, the IC50 with Leishmania donovani [1] is above 3.9 µM; with Leishmania donovani [4], 72.2 µM; in data set [5], 35.5 µM; in the data set on Leishmania donovani [7], above 100 µM. Also, the selectivity ratio in [2] was above 2.8. In addition, the CC50 at 48 h in data set [8] was above 100 µM. The selectivity ratio at 72 h in data set [19] was above 1.4.

(Values after ChEMBL document CHEMBL4229356, “Synthesis and antikinetoplastid evaluation of bis(benzyl)spermidine derivatives” (Eur J Med Chem, 2018).)
